According to article PMC4636458 (Molecular cancer therapeutics, 2015):
Where two headings read alike, the source gives them in different places.

Biological target: recombinant human ezrin (Homo sapiens, UniProt P15311)
Test: SPR
Type: binding
Conditions: read-out: KD (μM)^a, HBS-P pH 7.4, 2-10% DMSO, room temperature
Outline: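 Untagged full-length recombinant human ezrin was expressed in E. coli M15 [pREP4] from a pQE16 vector. It was amine-coupled (~10,000 RU) in sodium acetate pH 4.5 to the second flow cell of a CM5 chip, with the first flow cell left empty for background subtraction. Running buffer was HBS-P (10 mM HEPES pH 7.4, 150 mM NaCl, 0.05% P20) with 2–10% DMSO. Seven concentrations (0.78–50 μM) were injected in triplicate over ezrin and control surfaces.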

recombinant human ezrin, sequence (P15311 whole entry): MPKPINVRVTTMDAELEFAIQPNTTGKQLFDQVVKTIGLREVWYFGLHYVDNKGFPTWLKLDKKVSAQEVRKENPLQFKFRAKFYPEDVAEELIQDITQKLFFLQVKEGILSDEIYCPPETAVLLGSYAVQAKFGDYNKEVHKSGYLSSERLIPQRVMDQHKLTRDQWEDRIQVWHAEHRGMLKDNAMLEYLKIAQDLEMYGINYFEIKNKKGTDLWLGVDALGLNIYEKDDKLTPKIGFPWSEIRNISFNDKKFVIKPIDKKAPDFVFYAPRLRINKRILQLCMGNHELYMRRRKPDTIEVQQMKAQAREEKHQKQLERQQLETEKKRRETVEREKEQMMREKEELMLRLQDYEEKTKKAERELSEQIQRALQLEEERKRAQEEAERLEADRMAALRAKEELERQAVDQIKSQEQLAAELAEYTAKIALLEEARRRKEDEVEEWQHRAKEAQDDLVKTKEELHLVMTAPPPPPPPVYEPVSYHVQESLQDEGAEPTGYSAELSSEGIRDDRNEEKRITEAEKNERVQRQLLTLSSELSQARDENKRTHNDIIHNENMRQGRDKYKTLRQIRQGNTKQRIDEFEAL

SMILES	Kd (n=3)	Kd (n=5)	also measured
CN1CCN(c2ccc(Nc3c4ccccc4nc4ccccc34)cc2)CC1 [MMV006172]	6.1 ± 2.8 µM	–	–
CC1CCN(Cc2ccc(NC(=O)c3cc4ccc5cccnc5c4[nH]3)cc2)CC1 [MMV020549]	10.7 ± 0.4 µM	–	–
CCn1c(SCC(=O)Nc2cc(C(F)(F)F)ccc2Cl)nc2ccccc2c1=O [MMV666103]	–	–	Kd (n=4): 2.6 ± 1 µM
CN(N=O)C1=C(NC2CCCCC2)C(=O)c2ccccc2C1=O [MMV667492]	–	–	Kd (n=2): 29.4 ± 4.4 µM

More lines, main results first:

Kd (n=3)	Kd (n=5)	SMILES	also measured
–	3.1 ± 1.6 µM	CCOC(=O)c1cn(CC)c2cc(N(C)CCc3ccc(OC)c(OC)c3)c(F)cc2c1=O [MMV665977]	–
–	2.1 ± 1 µM	COc1ccc(CCN2CCC(CN(C)Cc3cnn(-c4ccccc4)c3)CC2)cc1 [MMV666069]	–
